Assay outcomes deposited in PubChem by Broad Institute.
SR-BI uptake up = enhances SR-BI lipid uptake from DiI-HDL. CHO ldlA[mSR-BI] cells, DiI-HDL uptake fluorescence, 3 h; 100 = double the neutral-control signal. 320,000 tested, 0.096% active. activation, % at 12.5 µM;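 active = mean replicate activation of at least 60% and every replicate at or above 60%; inconclusive = mean or all-replicate condition met, but not both; inactive = mean below 60% and not all replicates reaching 60%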
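Test system: SR-BI-overexpressing, LDLR-lacking CHO cells; Medium: Ham's F12 with 0.5% BSA, HEPES 25 mM, pH 7.4; Schedule: 3 h, 37 °C; Technique: bottom-read fluorescence, 550/595 nm.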
dFosB act-1 = activators of mouse delta FosB homodimer; purified delta FosB, TAMRA-CDK5 oligo fluorescence polarization; percent of positive-control signal above neutral wells; AID 493131; activation, % at 25 µM; 340,000 tested, 0.99% active; P13346;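 active = mean activation above about 17%, with every replicate also reaching it, limit read from the data, passing the limit was not always enough; inconclusive = only one of the two conditions met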
DYRK1A inh = inhibitors of rat Dyrk1A kinase | Q63470 | ADP-Glo luminescence, NFATc1 peptide | inhibition, % at 12.5 µM | 310,000 tested, 0.43% active | AID 504441
SR-BI DiI inh = inhibitors of mouse SR-BI mediated HDL lipid uptake; AID 488896; ldlA[mSR-BI] CHO cells, DiI-HDL uptake fluorescence, 3 h; 320,000 tested, 0.96% active; inhibition, % at 12.5 µM;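 active = mean replicate inhibition of at least 70% and a set share of replicates each scoring 70 or more; inconclusive = meets just one of the two criteria; inactive = fails both criteria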
CDK5 inh = CDK5/p35 (human) kinase inhibition; Q00535+Q15078; Recombinant CDK5/p35, ADP-Glo luminescence, 60 min; inhibition, % at 10 µM; 330,000 tested, 0.01% active; AID 488839;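 active = highest replicate inhibition of at least 50% and at least 75% of replicates reaching 50%; inconclusive = only one of the two criteria met; inactive = both criteria failed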
NSD2 HMT inh = NSD2 (human) methyltransferase inhibition | NSD2 peptide methylation, AlphaScreen, 120 min | 310,000 tested, 0.54% active | inhibition, % at 12.5 µM | O96028
dFosB act-2 = activators of mouse delta FosB homodimer DNA binding. shares compounds with dFosB act-1. purified delta FosB, TAMRA-CDK5 oligo fluorescence polarization; normalised: neutral wells 0, positive control 100. activation, % at 24.9 µM. 2,400 tested, under 10 active. AID 588690;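 active = highest replicate activation at or above 34% and every replicate reaching that threshold; inconclusive = meets only one of the two criteria; inactive = meets neither criterion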;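 note: higher polarization means more probe DNA bound by delta FosB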
Of the large screens only hits and unclear results are named; the others gave an inactive call (follow-up assays come after a bar, where shown). A selection: hits, their analogues and other compounds. The true share with any hit is near 2.5%. Cut-off read from the data, not from the text of the source, unless noted: active = inhibition above about 50%; inactive = the rest.

O=C(CNC(=O)c1cc(S(=O)(=O)N2CCCCC2)ccc1N1CCOCC1)Nc1ccc(F)c(F)c1	dFosB act-1 54 | dFosB act-2 inactive
Cc1cc(C)n(CCOc2ccc(Br)cc2)n1	none
Cc1nc2scc(C)n2c(=O)c1S(=O)(=O)N1CCN(c2ccccc2)CC1	none (no result: SR-BI uptake up, SR-BI DiI inh)
COc1ccc(OC)c(N(CC(=O)NC2CCCCCC2)S(=O)(=O)c2ccc(C)cc2)c1	none
CCOC(=O)N1CCN(S(=O)(=O)c2ccc(C(=O)Nc3nc4ccc(F)cc4s3)cc2)CC1	dFosB act-1 57 | dFosB act-2 inactive
COc1ccc(-c2cc(=O)oc3c(C)c(OCC(=O)Nc4cccnc4)ccc23)cc1	dFosB act-1 41.3 | dFosB act-2 inactive
COc1cccc(Oc2ccc(C(F)(F)F)cc2NC(=O)CN2C(=O)NC3(CCCC3)C2=O)c1	dFosB act-1 45.5 (no result: DYRK1A inh) | dFosB act-2 inactive
CCOc1ccccc1NC(=O)C(c1ccccc1)N1CCN(CC(=O)N2CCCC2)CC1 (stereo unspecified)	none
CN1CCN(c2nc(Nc3ccc(F)cc3)nc(Nc3ccc(F)cc3)n2)CC1	dFosB act-1 40 | dFosB act-2 inactive
CCCSc1nc2c(cnn2-c2ccc(F)cc2)c(=O)[nH]1	dFosB act-1 47.9 (no result: NSD2 HMT inh) | dFosB act-2 inactive
CCOC(=O)c1c(NC(=O)/C=C\C(=O)O)sc(C)c1-c1ccccc1	none
COc1ccc(CN(CCN2CCOCC2)C(=O)c2ccccc2C)cc1OC	none (no result: SR-BI uptake up, dFosB act-1, DYRK1A inh, SR-BI DiI inh, CDK5 inh)
Cc1ccc(C(=O)CCC(=O)NC2=NCCS2)cc1	none
Cc1oc2c(c1C(=O)O)C(=O)c1ccccc1C2=O	none (no result: SR-BI uptake up, SR-BI DiI inh, NSD2 HMT inh)
CC(C)N(C(=O)COC(=O)c1ccc(Cl)c(S(N)(=O)=O)c1)C(C)C	none (no result: DYRK1A inh)
Nc1nonc1-n1nnc(C(=O)N/N=C/c2ccc(Cl)cc2Cl)c1CN1CCOCC1	none
Cc1ccc(CS(=O)Cc2ccc(C(=O)NCc3ccccc3Br)o2)cc1 (stereo unspecified)	none
NC(=O)c1cccc2c1-c1ccccc1/C2=N/NC(N)=S	none
CC(C(=O)N(C)C1CCCCC1)N1CCC(C(N)=O)CC1 (stereo unspecified)	none (no result: SR-BI uptake up, SR-BI DiI inh)
O=C(Nc1nnc(Cc2ccccc2)s1)c1ccco1	none
Cc1ccc2c(c1)NC(=O)c1cc([N+](=O)[O-])ccc1O2	dFosB act-1 31 | dFosB act-2 inactive
Cc1ccccc1Cn1c(=O)n(-c2ccccc2)c(=O)c2ccc(C(=O)NCc3ccco3)cc21	dFosB act-1 45 (no result: NSD2 HMT inh) | dFosB act-2 inactive
Cc1cccc(NC(=O)NNC(=O)c2ccccn2)c1	none
CC(=O)c1cccc(NC(=O)Cc2coc3cc4c(cc23)CCC4)c1	dFosB act-1 41 | dFosB act-2 inactive
O=S(=O)(c1cnc[nH]1)N1CCc2ccccc21	dFosB act-1 20.5 | dFosB act-2 inactive
COc1cccc(-n2nc(C(=O)NCC3CCCO3)c3ccccc3c2=O)c1 (stereo unspecified)	none
Cn1c(SCC2CCC2)nnc1-c1ccco1	none (no result: SR-BI uptake up, dFosB act-1, DYRK1A inh, SR-BI DiI inh, CDK5 inh)
O=C(CCn1c(=S)[nH]c2cc3c(cc2c1=O)OCO3)NCc1cccc(Cl)c1	dFosB act-1 21 | dFosB act-2 inactive
O=c1[nH]c(SCc2ccc(F)cc2)nc2c1cnn2-c1ccc(F)cc1	dFosB act-1 35.0 (no result: NSD2 HMT inh) | dFosB act-2 inactive
COc1ccc2nc(C)cc(Nc3ccc(C)cc3)c2c1	none
O=C(COC(=O)CNC(=O)c1ccc(Br)cc1)Nc1nnc(-c2ccccc2)o1	dFosB act-1 20.5 | dFosB act-2 inactive
COc1ccc(NC(=O)c2oc3ccccc3c2NC(=O)c2ccco2)cc1	dFosB act-1 20.7 | dFosB act-2 inactive
COc1ccc(S(=O)(=O)Nc2cccc3ccc(O)cc23)cc1	none
